This is a sample that favours compounds with a hit; in the whole collection about 1.9% have one here.
Runt-CBFb FRET: blocks binding of human RUNX1 Runt domain to CBFb; Q01196+Q13951; Cerulean-Runt/Venus-CBFb FRET ratio 530/480, 1 h; inhibition, % at 20 µM; 220,000 compounds, 0.46% hits; AID 1496;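 active means inhibition over about 50% at 20 µM in the single-dose screen, limit read from the data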;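 further: 0% = DMSO wells and 100% = excess unlabeled CBFb competitor control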
Target sequence (Q01196 whole entry, looked up, the tested form may be a part): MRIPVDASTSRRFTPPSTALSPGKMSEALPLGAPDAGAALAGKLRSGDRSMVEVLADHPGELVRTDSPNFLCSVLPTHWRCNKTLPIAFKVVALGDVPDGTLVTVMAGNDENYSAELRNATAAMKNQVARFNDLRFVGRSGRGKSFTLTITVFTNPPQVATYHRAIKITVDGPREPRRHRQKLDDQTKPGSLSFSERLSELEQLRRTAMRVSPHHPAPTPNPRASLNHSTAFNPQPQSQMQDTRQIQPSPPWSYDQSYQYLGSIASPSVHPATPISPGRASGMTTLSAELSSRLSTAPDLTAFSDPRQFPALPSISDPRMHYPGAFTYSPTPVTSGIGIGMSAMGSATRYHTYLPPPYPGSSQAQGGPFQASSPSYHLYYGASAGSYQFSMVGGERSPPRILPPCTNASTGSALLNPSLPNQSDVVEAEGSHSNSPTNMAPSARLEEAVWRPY
Target sequence (Q13951 whole entry, looked up, the tested form may be a part): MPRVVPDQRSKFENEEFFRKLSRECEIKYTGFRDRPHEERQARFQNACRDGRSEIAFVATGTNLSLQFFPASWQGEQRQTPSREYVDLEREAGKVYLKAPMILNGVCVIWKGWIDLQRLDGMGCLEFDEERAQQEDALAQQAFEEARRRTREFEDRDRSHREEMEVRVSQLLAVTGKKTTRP
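Assay system: Cerulean-Runt domain / Medium: Tris 50 mM pH 7.5, KCl, K2SO4, 0.01% BSA / Timing: protein complex preformed 1 h, compound exposure 1 h, room temperature, dark / Measured by: FRET, excitation 422 nm, emission at 530 and 480 nm / Evaluation: loss of energy transfer signal / Control set: 5 µM unlabeled CBFb as full-inhibition high control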
RanGTP-Impb inh: disruptors of Ran-importin-beta complex formation – biochemical, FRET, CFP-Ran, YFP-importin-beta, homogeneous, primary screen; 300,000 compounds, 1.1% hits; cell-free CFP-Ran/YFP-importin-beta FRET ratio; AID 2216; inhibition, % (no concentration beside the values);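 active means more than half of the replicate wells show a fall in the fluorescence ratio signal beyond about 16%, limit read from the data, passing the limit was not always enough; inconclusive means exactly half of the replicate wells pass the set limit; inactive means fewer than half of replicates pass the limit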;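 further: 0% = DMSO wells and 100% = Ran loaded with GDP instead of GTP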
Runt-SMMHC FRET: blocks binding of human RUNX1 Runt domain to CBFb-SMMHC. AID 1434. inhibition, % at 20 µM. 220,000 compounds, 0.74% hits. Q01196+Q13951. Cerulean-Runt/Venus-CBFb-SMMHC FRET ratio 530/480, 1 h;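 active means mean inhibition across duplicate retests at 20 µM reaching about 50%, limit read from the data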;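 further: 0% = DMSO wells and 100% = wells with excess untagged CBFb-SMMHC; inhibitors lower the FRET ratio by blocking Runt binding to CBFb-SMMHC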
CaV13 ICDI inh: Disruptors of the CACNA1D IQ motif to Ca2+-dependent inactivation inhibitor domain association, primary screening, Förster resonance energy transfer in intact living …; HEK cells, CFP/YFP FRET ICDI-IQ, plate reader, 10 min; percent FRET-ratio fall versus neutral wells; inhibition, % at 12.3 µM; 340,000 compounds, 0.098% hits; AID 743397;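 active means mean replicate inhibition of at least 30% and at least 1% of replicates passing that level; inconclusive means only one of the two criteria is met; inactive means neither criterion is met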;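 further: 0% = median of the neutral control wells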
HDAC3 inhib: blocks human histone deacetylase 3; O15379; recombinant HDAC3, fluorogenic peptide/trypsin coupled, fluorescence; inhibition, % at 8.3 µM; 320,000 compounds, 0.15% hits; AID 2718; in the data active means inhibition above about 26%, passing the limit was not always enough; inconclusive means no clear call, values can overlap the other calls
LANA-H2A inh: blocks KSHV LANA binding to histone H2A/H2B | cell-free LANA-H2A/H2B peptide, fluorescence polarization | Q9QR71 | inhibition, % (concentration not given with the values) | 320,000 compounds, 0.6% hits; in the data active means inhibition mostly above about 10%, no sharp cut-off; inactive means mostly below about 6.7%
An asterisk follows results filed as active; ? = inconclusive; / = not tested or not shown; + = active, no number.

SMILES	Runt-CBFb FRET	RanGTP-Impb inh	Runt-SMMHC FRET	CaV13 ICDI inh	HDAC3 inhib	LANA-H2A inh
Cc1ccccc1CN1CCC(n2nccc2NC(=O)c2cccnc2)CC1	/	0.6	/	-4.7	-4.7	-0.2
Clc1ccccc1C1=CC(c2ccco2)n2ncnc2N1 (stereo not given)	10.3	42.6*	81.2	+	/	3.7
CC(C)(C)c1cc(C(=O)NCC(=O)OCC(=O)c2cccc([N+](=O)[O-])c2)cc(C(C)(C)C)c1	-4.8	32.3*	-1.2	-13.5	14.4	-3.5
COc1ccc2cc(C(=O)NCc3ccco3)c(=Nc3ccc(C(=O)O)cc3)oc2c1	0.1	1.5	-0.1	-4.9	1.6	8.1
O=C(Nc1cccc(C(=O)N2CCCc3ccccc32)c1)c1ccccc1	/	5.6	/	-19.6	0.0	-1.3
CC(NC(=O)CN1C(=O)NC2(CCCCCC2)C1=O)c1ccccc1 (stereo not given)	/	/	/	-5.3	-5.5	78.3*
Cc1ccc(-c2cc(C(=O)NCC3CCCO3)c3ccccc3n2)cc1C (stereo not given)	-5.6	-1.7	2.3	-2.4	-0.5	-5.0
CC1=CC(=O)c2ccccc2C1=O	7.5	2.3	4.8	-5.2	-7.5	-7.9
Cc1ccc2c(c1)CC1(CN2C)C(=O)OC2(CCCCC2)OC1=O	-4.1	25.9*	-29.5	-9.0	1.5	1.0
CC(C(=O)Nc1ccc(F)c(F)c1F)N(C)CCOc1ccccc1 (stereo not given)	/	-0.5	/	-2.5	7.8	10.9*
CCOc1ccc(NC(=S)NNC(=S)Nc2cccc(C(F)(F)F)c2)cc1	18.9	22.0*	6.7	2.5	?	0.9
O=C(Nc1nc(-c2cccnc2)cs1)c1ccccc1[N+](=O)[O-]	2.0	17.9*	-0.6	-2.4	3.2	1.8
CCCC(C)C(=O)Nc1ccncc1 (stereo not given)	-0.1	0.9	3.0	6.2	-1.3	2.9
Cc1ccc(S(=O)(=O)ON2C(=O)c3ccccc3C2=O)c(C)c1	-0.2	/	-2.5	-15.7	59.1*	0.1
Cc1ccc(NC(=O)Cn2nc(C(=O)O)c3ccccc3c2=O)cc1S(=O)(=O)N1CCCCC1	/	/	/	-4.1	5.6	1.9
Cc1ncc(CO)c(/C=N/NC(=O)c2ccc(Br)cc2)c1O	18.7	21.0*	58.5*	/	1.0	2.4
CC(NC(=O)CSc1nnc(COc2ccccc2)o1)c1ccccc1 (stereo not given)	-2.0	-5.2	-0.6	-3.2	-4.4	20.3*
Nc1cc(OC(=O)c2cccs2)nn1S(=O)(=O)c1ccc(F)cc1	1.5	-2.5	2.9	/	70.0*	0.3
CCCNC(=O)COC(=O)c1cccnc1Nc1ccccc1F	1.3	-2.7	-1.1	-5.6	8.2	-6.9
COC(=O)c1ccc2c(=O)n(-c3ccccc3F)c(=S)[nH]c2c1	2.4	5.6	6.9	-6.0	10.2	2.9
CCOC(=O)c1ccc(N2N=C(C)/C(=C/C=C/c3ccco3)C2=O)cc1	-4.4	-0.2	-12.8	-5.2	-6.2	-3.5
CC1(c2nnc(Cc3ccccc3)o2)CC(c2ccc(OC(F)(F)F)cc2)=NO1 (stereo not given)	/	-2.1	/	-3.3	-7.3	0.5
O=C(c1cccn2c(=O)c3ccccc3nc12)N1CCN(c2ccccn2)CC1	-1.9	2.6	-13.5	-3.4	-2.7	-3.9
O=C(Cc1cccs1)NC(Cc1c[nH]c2ccccc12)C(=O)O (stereo not given)	/	0.9	/	-4.1	4.3	3.9
Cc1c(C#N)c(N)nc2c3c(sc12)NC(=O)CC3c1ccc(Cl)cc1 (stereo not given)	4.7	2.7	7.7	/	-10.4	-0.7
SMILES	Runt-CBFb FRET	RanGTP-Impb inh	Runt-SMMHC FRET	CaV13 ICDI inh	HDAC3 inhib	LANA-H2A inh
COc1ccccc1C/C(N)=N/OC(=O)COc1cccc(C)c1C	-1.2	3.9	3.9	-1.6	3.8	+
O=C(O)C1=C[C@@H](c2ccc(C(F)(F)F)cc2)C[C@@H](OCc2ccc(CO)cc2)O1	-1.6	0.6	1.1	-10.4	34.0*	1.4
Cc1cc(C)cc(NC(=O)C2CCCN2C(=O)NC2CCCCC2)c1 (stereo not given)	-2.1	-0.8	-0.2	-5.8	-2.8	-0.9
COc1cc(NC(=O)COc2cccc3c2OC(C)(C)C3)cc(OC)c1OC	/	/	/	-2.8	0.5	33.6*
CCOC(=O)c1c(NC(=O)CSc2ncccn2)sc2c1CCN(Cc1ccccc1)C2	106.2*	135.4*	150.8*	36.0*	/	/
Cc1oc2c(cc(NS(=O)(=O)c3ccc(F)cc3)c3ccccc32)c1C(=O)O	/	-3.4	/	-3.2	8.7	5.2
O=C(OCC(=O)N1CCOCC1)c1cc(S(=O)(=O)N2CCOCC2)c(Cl)cc1Cl	/	/	/	-1.7	/	/
COc1cc(C(=O)Nc2ccccc2C(=O)Nc2ccccn2)cc(OC)c1OC	/	5.3	/	-6.3	4.6	-1.9
CCOc1ccc2nc(SCC#N)c(C#N)cc2c1	3.0	-1.0	-7.5	/	-1.4	2.9
Cc1c(Cc2ccccc2)sc(N)c1C(N)=O	8.8	2.2	-3.1	/	17.2	-2.0
CCCCCn1c(=NC(C)=O)c(C#N)cc2c(=O)n3ccccc3nc21	16.2	108.2*	42.1	-1.2	-60.6	-2.7
COC(=O)C1=CN(c2cccc(Cl)c2)C=C(C(=O)OC)C1c1cccc(OC)c1	/	-1.2	/	-5.5	-14.0	-10.8
CCOCCCn1c(=NC(=O)c2ccc(OC)c(OC)c2)c(C#N)cc2c(=O)n3cccc(C)c3nc21	106.0*	86.4*	143.1*	/	-22.8	-1.6
COc1ccc(CCn2c(C)nc3c(c(=O)c4ccccc4n3C)c2=O)cc1	-0.1	-0.6	-2.6	-4.8	4.9	10.6*
Cn1c(=O)c(C(=O)NCCO)c(O)c2ccccc21	-0.1	6.5	1.9	/	1.0	9.6*
N#CCC(=O)Nc1ncc(Cc2ccccc2Cl)s1	0.4	8.9	2.9	4.1	-3.3	33.1*
Cc1ccc(C2NC(=O)c3c(sc4c3CCN(C)C4)N2)s1 (stereo not given)	42.4	114.2*	135.9*	/	-57.0	-23.7
CC(C)(C)OC(=O)NCCCC[C@H](NC(=O)c1[nH]cnc1C(=O)N[C@@H](Cc1ccccc1)C(=O)OCc1ccccc1)C(=O)OC(C)(C)C	/	/	/	-9.9	38.3*	0.4
